# Source: ChEMBL document CHEMBL1154682, “Discovery of novel benzoxazinones as potent and orally active long chain fatty acid elongase 6 inhibitors” (J Med Chem, 2009)
# Active and inactive are the calls of the source. No cut-off for these calls is given here.
# Experiments:
# [1] = target: T1, Very long chain fatty acid elongase 6 (Homo sapiens, UniProt Q9H5J4); assay: Inhibition of human ELOVL6 expressed in Pichia pastoris using palmitoyl-CoA by long chain fatty acyl-CoA elongation assay
# T1 sequence (Q9H5J4 whole entry): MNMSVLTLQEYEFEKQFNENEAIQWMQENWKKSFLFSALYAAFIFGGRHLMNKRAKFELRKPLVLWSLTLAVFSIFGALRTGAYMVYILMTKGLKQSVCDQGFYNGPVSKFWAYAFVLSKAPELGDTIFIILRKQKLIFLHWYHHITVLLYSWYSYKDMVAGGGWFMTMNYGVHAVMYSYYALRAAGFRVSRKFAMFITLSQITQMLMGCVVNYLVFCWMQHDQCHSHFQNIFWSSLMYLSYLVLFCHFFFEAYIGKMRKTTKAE
# Outline: (§1)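 Microsomes (3 μg) from Pichia pastoris SMD1168 expressing FLAG-tagged human or mouse ELOVL6 were incubated 1 h at 37 °C in 100 mM potassium phosphate pH 6.5 with 40 μM palmitoyl-CoA, 20 μM malonyl-CoA plus [14C]-malonyl-CoA, 500 μM NADPH, 200 μM BSA and 1 μM rotenone. DMSO was 1.0% final. After HCl hydrolysis, filter-retained 14C was counted. IC50 came from nonlinear regression on % of control.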
# [2] = target: T2, Very long chain fatty acid elongase 6 (Mus musculus, UniProt Q920L5); assay: Inhibition of mouse ELOVL6 expressed in Pichia pastoris using palmitoyl-CoA by long chain fatty acyl-CoA elongation assay; outline: as §1
# T2 sequence (Q920L5 whole entry): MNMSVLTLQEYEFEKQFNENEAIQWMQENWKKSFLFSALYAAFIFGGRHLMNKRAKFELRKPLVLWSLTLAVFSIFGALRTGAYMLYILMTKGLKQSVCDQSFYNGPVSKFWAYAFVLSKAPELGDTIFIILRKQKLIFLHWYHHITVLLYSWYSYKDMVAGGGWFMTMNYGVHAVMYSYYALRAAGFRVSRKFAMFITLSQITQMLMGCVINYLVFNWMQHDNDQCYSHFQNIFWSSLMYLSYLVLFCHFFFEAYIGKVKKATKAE
# [3] = target: T2, Very long chain fatty acid elongase 6; assay: Inhibition of ELOVL6 in mouse H2.35 cells assessed as elongation index; assay type: cell-based
# Outline: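 Subconfluent mouse hepatoma H2.35 cells were kept at 33 °C in DMEM with 200 nM dexamethasone and 4% FBS. Lipids were hydrolysed in NaOH at 70 °C, and fatty acids extracted and quantified by radio-HPLC. Elongation index = (C18:0 + C18:1) / (C16:0 + C16:1).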
# [4] = Volume of distribution at steady state in Sprague-Dawley rat at 1 mg/kg, iv; assay type: ADME, organism-based; set-up: dose 1 mg/kg, route intravenous; conditions: in vivo, read-out: Vdss
# Outline: (§2)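 Male SD rats, single dose: iv 1 mg/kg in PEG400/EtOH/H2O 50/10/40 or oral gavage 3 mg/kg in 0.5% methylcellulose suspension. Plasma was sampled at multiple time points up to 24 h, deproteinized with ethanol containing internal standard, and assayed. Values are means of n = 3 animals. Bioavailability was taken from AUC0-∞ after iv versus po.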
# [5] = Half life in Sprague-Dawley rat at 1 mg/kg, iv; assay type: ADME, organism-based; set-up: dose 1 mg/kg, route intravenous; conditions: in vivo; outline: as §2
# [6] = Unbound fraction in C57BL/6N mouse plasma; assay type: ADME, cell-free
# Outline: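 Equilibrium dialysis was run with C57BL/6N mouse plasma adjusted to pH 7.4 and spiked with 1 μM compound, dialysed against PBS for 6 h at 37 °C. Both sides were analysed by LC-MS/MS. Unbound fraction = Cf/Cp × 100. Mean of n = 3.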
# [7] = Plasma concentration in C57BL/6J mouse at 30 mg/kg, po after 4 hrs; assay type: ADME, organism-based; set-up: dose 30 mg/kg, route oral; conditions: read-out: Concentration_plasma
# Outline: (§3)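 Male C57BL/6J mice were given a single oral gavage of 30 mg/kg in 0.5% methylcellulose suspension. Plasma was sampled at 2, 4, 8 and 24 h, deproteinized with ethanol containing internal standard, and assayed. Values are means of n = 3 animals.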
# [8] = target: T3, Very long chain fatty acid elongase 3 (Mus musculus, UniProt O35949); assay: Inhibition of mouse ELOVL3
# T3 sequence (O35949 whole entry): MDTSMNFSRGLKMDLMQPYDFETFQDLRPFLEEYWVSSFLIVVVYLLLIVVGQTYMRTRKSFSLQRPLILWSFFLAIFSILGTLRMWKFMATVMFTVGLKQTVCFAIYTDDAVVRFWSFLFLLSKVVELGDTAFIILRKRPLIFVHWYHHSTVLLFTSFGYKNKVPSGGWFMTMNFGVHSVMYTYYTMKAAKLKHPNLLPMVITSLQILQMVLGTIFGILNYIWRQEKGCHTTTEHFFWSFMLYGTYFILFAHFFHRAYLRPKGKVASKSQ
# Outline: (§4)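 Microsomes were prepared from Pichia pastoris SMD1168 expressing FLAG-tagged human or mouse ELOVL. Incubation ran 1 h at 37 °C in 100 mM potassium phosphate pH 6.5 with 200 μM BSA, 500 μM NADPH, 1 μM rotenone, 20 μM malonyl-CoA plus [14C]-malonyl-CoA, and acyl-CoA: ELOVL1 and ELOVL3, 10 μM stearoyl-CoA; ELOVL2, 10 μM arachidonoyl-CoA; ELOVL5, 40 μM arachidonoyl-CoA. DMSO was 1.0% final. Products were acid-hydrolysed and filter-bound radioactivity counted.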
# [9] = Plasma concentration in C57BL/6J mouse at 30 mg/kg, po after 2 hrs; assay type: ADME, organism-based; set-up: dose 30 mg/kg, route oral; conditions: read-out: Concentration_plasma; outline: as §3
# [10] = Plasma concentration in C57BL/6J mouse at 1 mg/kg, po after 2 hrs; assay type: ADME, organism-based; set-up: dose 1 mg/kg, route oral
# [11] = target: T4, Very long chain fatty acid elongase 5 (Homo sapiens, UniProt Q9NYP7); assay: Inhibition of human ELOVL5; outline: as §4
# T4 sequence (Q9NYP7 whole entry): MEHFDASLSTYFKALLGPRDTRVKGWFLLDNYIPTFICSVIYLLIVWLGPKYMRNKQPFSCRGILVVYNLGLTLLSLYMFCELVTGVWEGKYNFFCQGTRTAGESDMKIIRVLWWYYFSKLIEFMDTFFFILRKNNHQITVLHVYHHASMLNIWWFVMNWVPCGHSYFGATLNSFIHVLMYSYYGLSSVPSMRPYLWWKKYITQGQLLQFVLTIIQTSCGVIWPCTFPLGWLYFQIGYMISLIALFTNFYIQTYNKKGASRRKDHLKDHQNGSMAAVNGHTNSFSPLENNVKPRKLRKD
# [12] = Plasma concentration in C57BL/6J mouse at 10 mg/kg, po after 2 hrs; assay type: ADME, organism-based; set-up: dose 10 mg/kg, route oral
# Outline: (§5)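 Male C57BL/6J mice were given a single oral gavage of 10 mg/kg in 0.5% methylcellulose suspension. Abdominal-vein blood and liver were taken 2 h after dosing. Liver was homogenized in PBS pH 7.4. Plasma and homogenate were deproteinized with ethanol containing internal standard before analysis.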
# [13] = Drug level in C57BL/6J mouse liver at 10 mg/kg, po after 2 hrs; assay type: ADME, organism-based; set-up: dose 10 mg/kg, route oral; conditions: read-out: Drug uptake; outline: as §5
# [14] = Cmax in Sprague-Dawley rat at 1 mg/kg, iv and 3 mg/kg, po; assay type: ADME, organism-based; conditions: in vivo; outline: as §2
# [15] = tested on: Mus musculus; assay: Reduction of elongation index of total fatty acids in C57BL/6J mouse plasma at 30 mg/kg, po twice daily for 3 days; assay type: functional, organism-based; set-up: dose 30 mg/kg
# Outline: (§6)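 Male C57BL/6J mice received 30 mg/kg orally twice daily for 3 days. Liver and plasma were hydrolysed in NaOH/ethanol with C17:0 internal standard. Fatty acids were derivatized with 2-nitrophenylhydrazine and measured by HPLC-UV at 400 nm. Elongation index (C18/C16) was expressed as % of vehicle control. Six mice per group.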
# [16] = target: T5, Very long chain fatty acid elongase 2 (Homo sapiens, UniProt Q9NXB9); assay: Inhibition of human ELOVL2; outline: as §4
# T5 sequence (Q9NXB9 whole entry): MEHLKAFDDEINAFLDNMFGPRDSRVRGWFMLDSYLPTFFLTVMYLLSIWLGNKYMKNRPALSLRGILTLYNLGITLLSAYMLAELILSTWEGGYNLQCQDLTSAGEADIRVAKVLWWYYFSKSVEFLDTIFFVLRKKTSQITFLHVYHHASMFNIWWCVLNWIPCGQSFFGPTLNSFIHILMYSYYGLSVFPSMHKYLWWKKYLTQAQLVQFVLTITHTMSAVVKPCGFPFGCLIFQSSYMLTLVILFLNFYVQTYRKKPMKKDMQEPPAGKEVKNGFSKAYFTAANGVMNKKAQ
# [17] = Oral bioavailability in Sprague-Dawley rat at 3 mg/kg; assay type: ADME, organism-based; conditions: in vivo; outline: as §2
# [18] = Plasma concentration in C57BL/6J mouse at 30 mg/kg, po after 8 hrs; assay type: ADME, organism-based; set-up: dose 30 mg/kg, route oral; conditions: read-out: Concentration_plasma; outline: as §3
# [19] = target: T6, Very long chain fatty acid elongase 1 (Homo sapiens, UniProt Q9BW60); assay: Inhibition of human ELOVL1; outline: as §4
# T6 sequence (Q9BW60 whole entry): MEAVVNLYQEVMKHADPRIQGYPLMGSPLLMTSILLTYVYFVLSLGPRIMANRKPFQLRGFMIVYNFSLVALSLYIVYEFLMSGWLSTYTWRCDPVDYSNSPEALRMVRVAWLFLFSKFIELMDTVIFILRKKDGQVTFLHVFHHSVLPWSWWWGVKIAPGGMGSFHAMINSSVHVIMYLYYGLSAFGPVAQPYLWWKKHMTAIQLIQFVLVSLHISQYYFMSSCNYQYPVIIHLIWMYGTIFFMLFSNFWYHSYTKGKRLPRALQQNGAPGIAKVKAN
# [20] = tested on: Mus musculus; assay: Reduction of elongation index of total fatty acids in C57BL/6J mouse liver at 30 mg/kg, po twice daily for 3 days; assay type: functional, organism-based; set-up: dose 30 mg/kg; outline: as §6
# [21] = Plasma concentration in C57BL/6J mouse at 30 mg/kg, po twice daily after 3 days; assay type: ADME, organism-based; set-up: dose 30 mg/kg, route oral
# [22] = tested on: Mus musculus; assay: Reduction of elongation index of liver lipids in C57BL/6J mouse at 1 mg/kg, po; assay type: functional, organism-based; set-up: dose 1 mg/kg
# Outline: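 Male C57BL/6J mice were dosed orally in 0.5% methylcellulose. [1-14C]palmitic acid, 10 μCi/body, was given intraperitoneally 1 h later. Liver was taken 2 h after dosing and saponified in KOH/ethanol at 70 °C. Labelled fatty acids were quantified by radio-HPLC, with elongation index C18/C16 expressed as % of control. Four mice per treatment.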
# [23] = target: T7, Very long chain fatty acid elongase 3 (Homo sapiens, UniProt Q9HB03); assay: Inhibition of human ELOVL3; outline: as §4
# T7 sequence (Q9HB03 whole entry): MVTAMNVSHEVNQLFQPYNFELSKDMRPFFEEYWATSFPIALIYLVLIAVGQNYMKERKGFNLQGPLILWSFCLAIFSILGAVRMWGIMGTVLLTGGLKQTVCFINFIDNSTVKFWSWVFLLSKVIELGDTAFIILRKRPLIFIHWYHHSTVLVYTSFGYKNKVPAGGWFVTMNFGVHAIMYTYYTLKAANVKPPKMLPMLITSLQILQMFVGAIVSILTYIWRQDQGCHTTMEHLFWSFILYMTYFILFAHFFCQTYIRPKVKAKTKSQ
# [24] = AUC (0 to infinity) in Sprague-Dawley rat at 1 mg/kg, iv and 3 mg/kg, po; assay type: ADME, organism-based; conditions: plasma; outline: as §2
# [25] = Plasma clearance in Sprague-Dawley rat at 1 mg/kg, iv and 3 mg/kg, po; assay type: ADME, organism-based; outline: as §2
smiles,measurement,setting,value
O=C1Nc2ccc(Cl)cc2C(CNC(=O)c2ccc(-c3ccccc3)cc2)(C(F)(F)F)O1 (stereo unspecified),IC50,[1],> 10 µM
O=C(Nc1ccc(F)cc1)OCC1(c2ccccc2)OC(=O)Nc2ccc(Cl)cc21 (stereo unspecified),IC50,[1],> 10 µM
"O=C1Nc2ccc(-n3cccn3)cc2C(CNC(=O)c2ccc(F)cc2)(C(F)(F)F)O1 (single isomer, unassigned; (+))",IC50,[2],29 nM
same,IC50,[3],58 nM
"O=C1Nc2ccc(-c3cn[nH]c3)cc2C(CNC(=O)c2ccc(F)cc2)(C(F)(F)F)O1 (single isomer, unassigned; (+))",IC50,[2],20 nM
same,IC50,[3],50 nM
CS(=O)(=O)c1ccc(C(=O)NCC2(C(F)(F)F)OC(=O)Nc3ccc(Cl)cc32)cc1 (stereo unspecified),IC50,[1],> 10 µM
O=C1Nc2ccc(-c3ccn[nH]3)cc2[C@](CNC(=O)c2ccc(F)cc2)(C(F)(F)F)O1,Vd,[4],0.7 L/kg
same,half-life,[5],114 min
same,fraction unbound,[6],0.107
same,concentration at 4 h,[7],3.7 µM
same,IC50,[8],19 nM
same,concentration at 2 h,[9],11.7 µM
same,IC50,[2],14 nM
same,concentration at 2 h,[10],540 nM
same,IC50,[11],> 10 µM
same,concentration at 2 h,[12],660 nM
same,concentration at 2 h,[13],12.5 µM
same,Cmax,[14],2400 nM
same,Activity,[15],inactive
same,IC50,[16],> 10 µM
same,bioavailability,[17],30%
same,concentration at 8 h,[18],700 nM
same,IC50,[3],3.6 nM
same,IC50,[19],7 µM
same,Activity,[20],Active
same,concentration at 72 h,[21],> 540 nM
same,Activity,[22],Active
same,IC50,[23],130 nM
same,AUC(0-inf),[24],4.69 µM·h
same,clearance,[25],11 mL/min/kg
